Compound activity deposited in PubChem BioAssay by The Scripps Research Institute Molecular Screening Center.
GalR3 antagonist = blocks the human galanin receptor 3 | O60755 | HEK293 GalR3-CNG cAMP membrane potential fluorescence; galR3 body fused to GalR1 C-terminus | inhibition, % at 3 µM | actives 0.44% (n = 360,000) | AID 651719;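 active means inhibition above the screen-wide average plus 3 SD, cut at about 13% in these data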;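 further: forskolin and galanin both at EC90 stimulate the cells; cAMP rise reported by CNG channel membrane potential dye signal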
OX1R antag-1 = human HCRTR1 antagonism | O43613 | CHO/OX1R cells, Fluo-8 calcium fluorescence, orexin A | inhibition, % at 5 µM | actives 0.43% (n = 330,000) | AID 434989;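 active means inhibition above its plate's threshold, mean inhibition of all tested compounds on the plate plus 3 SD, cut at about 37% in these data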
Target sequence (O43613 whole entry, looked up): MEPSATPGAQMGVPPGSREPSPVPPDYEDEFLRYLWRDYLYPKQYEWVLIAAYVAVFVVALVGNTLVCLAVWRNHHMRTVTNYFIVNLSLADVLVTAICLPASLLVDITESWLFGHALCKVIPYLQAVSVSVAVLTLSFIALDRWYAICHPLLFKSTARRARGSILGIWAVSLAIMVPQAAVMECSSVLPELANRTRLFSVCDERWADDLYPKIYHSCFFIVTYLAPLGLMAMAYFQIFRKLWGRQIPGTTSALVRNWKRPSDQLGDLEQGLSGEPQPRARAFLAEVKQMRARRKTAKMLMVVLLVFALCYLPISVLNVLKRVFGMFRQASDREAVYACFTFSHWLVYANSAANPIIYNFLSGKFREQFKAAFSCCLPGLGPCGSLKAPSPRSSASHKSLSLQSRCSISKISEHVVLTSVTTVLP
CHO parental Ca = counter-screen: ATP calcium response change in parental CHO cells. parental CHO-K1, ATP-induced calcium, Fluo-8 fluorescence. actives 0.63% (n = 330,000). AID 463079. inhibition, % at 5.6 µM;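 active means inhibition above that plate's mean sample inhibition plus 3 SD, cut at about 26% in these data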
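Material: parental CHO cells / Compound: single nominal dose of 5.6 µM per compound / Signal: Fluo-8 fluorescence / Replicates: singlicate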
OX1R antag-2 = blocks the human orexin 1 receptor | O43613 | OX1R-expressing cells, FRET antagonist read-out | inhibition, % at 6.6 µM | actives 1.8% (n = 330,000); in the data active means inhibition mostly above about 38%, no sharp cut-off; inactive means mostly below about 40%
GPR7 antag = human neuropeptides B/W receptor 1 antagonism | GPR7-expressing cells, fluorescence antagonist assay | actives 1.1% (n = 290,000) | inhibition, % at 4.4 µM | P48145; in the data active means inhibition above about 16%, passing the limit was not always enough;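 further: cells stimulated with the agonist NPW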
GalR3 antag conf = confirmation of human galanin receptor 3 antagonists; inhibition, % at 3 µM; HEK293 GalR3 CNG cAMP biosensor, membrane potential fluorescence; galR3 fused to GalR1 carboxy tail; challenged with forskolin and galanin at EC90; AID 652245; shares compounds with GalR3 antagonist; actives 59% (n = 1,600);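 active means inhibition above the primary screen's cutoff, the mean inhibition of all screened compounds plus 3 SD, cut at about 13% in these data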
CNG parental = parental cell agonism counter-screen for GalR3 antagonists. shares compounds with GalR3 antagonist. HEK293-CNG parental cells, cAMP membrane potential fluorescence; normalised: DMSO wells 0%, forskolin wells 100%. activation, % at 3 µM. actives 10% (n = 1,600). AID 652268; in the data active means activation above about 1.3%
Large screens that a line does not name were inactive (follow-up assays come after a bar, where shown). This is a sample that favours compounds with a hit; in the whole collection about 3.1% have one here.

Cc1nnsc1C(=O)NC1CCCc2c1cnn2-c1ccc(F)cc1F (configuration not stated)	GalR3 antagonist 105 | GalR3 antag conf 103 | CNG parental inactive
COc1cccc(C(=O)Nc2ccc3c(c2)CCCN3C(=O)c2cccs2)c1OC	none
Cc1cccc(-n2nnc(C(=O)Nc3ccc(F)cc3)c2N)c1	none
CCCN1C(=O)/C(=C/c2ccc(C)s2)SC1=Nc1ccc(OC)cc1	none
CC(C)CN(C(=O)CN1CCN(S(=O)(=O)c2ccc3ccccc3c2)CC1)c1c(N)n(CC(C)C)c(=O)[nH]c1=O	GalR3 antagonist 18 | GalR3 antag conf inactive | CNG parental inactive
COc1ccc(/C=C2\SC(=O)N(CCNC(=O)C3=COCCO3)C2=O)cc1	GalR3 antagonist 31 (no result: GPR7 antag) | GalR3 antag conf 21 | CNG parental inactive
CCCc1cc(C(=O)OCC(=O)N(CCC)c2c(N)n(Cc3ccccc3)c(=O)[nH]c2=O)sc1C	none (no result: GPR7 antag)
O=C(NC1CC1)c1cccc(NC(=O)C2CCN(S(=O)(=O)c3cccc(C(F)(F)F)c3)CC2)c1	none (no result: OX1R antag-1, CHO parental Ca, OX1R antag-2, GPR7 antag)
NC(=O)CC[C@H](NC(=O)c1ccc(F)cc1)C(=O)OCC(=O)NCc1ccc2c(c1)OCO2	GalR3 antagonist 26 (no result: GPR7 antag) | GalR3 antag conf inactive | CNG parental inactive
Cc1ccc(C(=O)NC2CCCc3c2cnn3-c2ccc(F)cc2F)cn1 (configuration not stated)	GalR3 antagonist 97, CHO parental Ca 38 | GalR3 antag conf 110 | CNG parental inactive
CCOC(=O)N1CCN(C(=O)Cc2ccccc2[N+](=O)[O-])CC1	none
COc1ccc(-c2nc(C#N)c(NC(C)c3ccccc3)o2)cc1OC (configuration not stated)	GalR3 antagonist 20 | GalR3 antag conf 39 | CNG parental inactive
CCN(CC)C(=O)OCCc1cc2ccccc2c(=O)o1	none (no result: GalR3 antagonist, GPR7 antag) | GalR3 antag conf inactive | CNG parental inactive
OCCC#Cc1ccc(CN2CCN(C3CCCCC3)C(CCO)C2)cc1 (configuration not stated)	GalR3 antagonist 13.0 | GalR3 antag conf inactive | CNG parental inactive
COc1ccccc1CNCc1cc(OC)c(OC)cc1OC	none
COc1ccc(-c2cc(C3CCN(c4cc(Cl)nc(N)n4)CC3)[nH]n2)cc1	none
Cn1cnc([N+](=O)[O-])c1S(=O)(=O)c1ccc(Cl)cc1	GalR3 antagonist 13 (no result: OX1R antag-1, CHO parental Ca, OX1R antag-2) | GalR3 antag conf inactive | CNG parental inactive
CCOC(=O)[C@H]1[C@H]2COc3cc(OC)ccc3[C@@H]2N2C(=O)N(c3cccc(Cl)c3)C(=O)[C@@]12C	none (no result: GalR3 antagonist)
OCc1ccccc1O[C@@H]1O[C@H](CO)[C@@H](O)[C@H](O)[C@H]1O	none
O=C(c1cc(COc2ccc3ncccc3c2)on1)N1CCCC1	GalR3 antagonist 101 | GalR3 antag conf 30 | CNG parental inactive
CCCCNC(=O)N1CCC(CCC(=O)N(C)Cc2ccccc2)CC1	none
O=S(=O)(c1ccccc1)N1CCC(O)(CSc2ccc(F)cc2)CC1	GalR3 antagonist 72.5, GPR7 antag 17.9 | GalR3 antag conf 44.1 | CNG parental inactive
